In the library only some 2% were active in any assay of this set; here they are far more common.
ASAP1 inh – inhibitors of human ASAP1 ArfGAP activity, primary screen, biochemical, fluorescence polarization | Arf-GAP with SH3 domain, ANK repeat and PH domain-containing protein 1 (Homo sapiens), … | ASAP1-stimulated ARF1 GTP hydrolysis, GDP FP detection | inhibition, % at 16.5 µM | actives 0.19% (n = 360,000) | AID 624377, 2012; in the data active means inhibition above about 25%
LEDGF integ inh – blockers of LEDGF/p75-dependent integrase strand transfer – biochemical, TR-FRET, high throughput, primary screen; HIV-1 integrase (with human LEDGF/p75); TR-FRET IN-LEDGF/p75 DNA integration, Eu/Cy5; inhibition, % at 3.7 µM; actives 0.64% (n = 370,000); AID 743269, 2014;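 active means inhibition above the screen-wide mean plus 3 SD, cut at about 13% in these data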;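 further: signal is the Cy5 over europium emission ratio at 671 and 618 nm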
ARFGAP1 inhibitor – inhibitors of rat ARFGAP1 GAP activity, primary screen, biochemical, fluorescence polarization, GDP tracer | ADP-ribosylation factor GTPase-activating protein 1 (Rattus norvegicus), Q62848 | Arfgap1-stimulated ARF1 GTP hydrolysis, GDP FP detection | inhibition, % at 16.5 µM | actives 0.26% (n = 360,000) | AID 651572, 2012;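 active means inhibition above a per-plate limit, mean inhibition of low control wells plus 3 SD, cut at about 25% in these data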
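Repeats: one replicate per compound; assay system: rat Arfgap1 catalytic domain, aa 1-136; times: enzyme reaction 120 min at 25 °C after 20 min preincubation; detection: FP of antibody-bound GDP Alexa 633 tracer, ex 620/em 688 nm; benchmarks: high control wells lacking Arfgap1, low control full reaction with DMSO; reagent: human ARF1(Δ1-17)-GTP substrate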
MBD2 inh – inhibitors of MBD2 binding to methylated DNA, primary screen, biochemical, TR-FRET, DNA-binding domain, human. MBD2 binding to methylated oligonucleotide. inhibition, % at 4.4 µM. actives 0.31% (n = 370,000). AID 686964, 2013; in the data active means inhibition above about 13%
TDP2 inh – human TDP2 enzyme inhibitors, primary screen, biochemical, epi absorbance, recombinant enzyme | T5PNP hydrolysis, p-nitrophenol absorbance 415 nm | inhibition, % at 12.8 µM | actives 0.34% (n = 370,000);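 active means inhibition above the mean of all tested compounds plus 3 SD, set per campaign, cut at about 25% in these data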
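System: recombinant human TDP2 / Amount: 120 nM TDP2 per well / Also added: 5 mM T5PNP chromogenic substrate / Doses: 12.8 µM single point, 1% DMSO / Incubation: 2 h at 37 °C / Detection: p-Nitrophenol epi absorbance / Evaluation: % inhibition relative to enzyme-containing and enzyme-free wells / Repeats: singlicate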
UHRF1 MBD2 ctr – UHRF1 methylated DNA binding inhibitors, primary screen, counter-screen for MBD2 inhibitor project, biochemical, TR-FRET, human UHRF1, single concentration; E3 ubiquitin-protein ligase UHRF1 (Homo sapiens), Q96T88; inhibition, % at 4.4 µM; UHRF1 binding to methylated oligo; actives 0.75% (n = 370,000); AID 687016, 2013; in the data active means inhibition above about 21%;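 further: UHRF1 SRA domain binding a hemimethylated CpG hairpin DNA probe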
Target sequence (Q96T88 whole entry, looked up, the tested form may be a part): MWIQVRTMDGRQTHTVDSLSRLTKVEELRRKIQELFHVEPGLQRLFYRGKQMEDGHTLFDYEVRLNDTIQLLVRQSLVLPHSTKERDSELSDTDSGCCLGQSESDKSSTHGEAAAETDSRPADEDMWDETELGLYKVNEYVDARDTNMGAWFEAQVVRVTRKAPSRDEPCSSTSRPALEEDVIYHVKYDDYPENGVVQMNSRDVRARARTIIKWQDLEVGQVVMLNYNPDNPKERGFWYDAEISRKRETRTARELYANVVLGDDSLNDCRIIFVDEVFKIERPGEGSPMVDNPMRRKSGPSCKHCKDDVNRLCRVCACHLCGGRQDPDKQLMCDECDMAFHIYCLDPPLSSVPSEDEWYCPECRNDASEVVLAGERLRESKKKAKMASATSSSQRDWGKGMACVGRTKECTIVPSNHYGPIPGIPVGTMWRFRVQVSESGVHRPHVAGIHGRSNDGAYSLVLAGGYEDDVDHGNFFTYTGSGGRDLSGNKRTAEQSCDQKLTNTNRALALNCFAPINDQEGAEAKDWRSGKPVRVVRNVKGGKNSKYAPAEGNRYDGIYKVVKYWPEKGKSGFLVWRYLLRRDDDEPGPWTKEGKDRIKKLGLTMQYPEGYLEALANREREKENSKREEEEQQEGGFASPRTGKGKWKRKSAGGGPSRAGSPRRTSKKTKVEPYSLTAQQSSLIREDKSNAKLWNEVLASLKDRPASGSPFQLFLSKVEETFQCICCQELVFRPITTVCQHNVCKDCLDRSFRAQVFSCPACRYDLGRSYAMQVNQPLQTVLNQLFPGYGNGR
ASAP1 inh confirm – ASAP1 GAP activity inhibitors, confirmation, biochemical, fluorescence polarization, human, triplicate. inhibition, % at 16.5 µM. shares compounds with ASAP1 inh. AID 624431, 2012. ASAP1-stimulated Arf1 GTPase, GDP fluorescence polarization. actives 37% (n = 620);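 active means mean inhibition over triplicates exceeds the hit threshold derived for the earlier primary screening run, cut at about 25% in these data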
ARFGAP1 confirm – ARFGAP1 inhibitor hit confirmation, biochemical, fluorescence polarization, triplicate; shares compounds with ARFGAP1 inhibitor; ARFGAP1-stimulated ARF1 GTP hydrolysis, GDP tracer FP; inhibition, % at 16.5 µM; actives 30% (n = 890);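 active means average inhibition over triplicates above the hit cutoff set in the earlier primary screen, cut at about 25% in these data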
Hits are given with their value; 0 = inactive; - = no result given.

SMILES | ASAP1 inh | LEDGF integ inh | ARFGAP1 inhibitor | MBD2 inh | TDP2 inh | UHRF1 MBD2 ctr | ASAP1 inh confirm | ARFGAP1 confirm
Cc1ccc2nc(SCC(=O)NCc3ccccc3Cl)nc(=O)n2c1 | 0 | 0 | 0 | 0 | 0 | 0 | - | -
Clc1ccc(Cn2cc(/C=N/n3cnnc3)c3ccccc32)c(Cl)c1 | 44 | 0 | 60 | 0 | 0 | 0 | 51 | 77
Nc1ccc(C23CC4CC(CC(CO)(C4)C2)C3)cc1 | 0 | 0 | 0 | 0 | 0 | 0 | - | -
Cc1cc(C)c2nc(N3C(=O)C(O)=C(C(=O)c4ccco4)C3c3cccc(O)c3)sc2c1 (centres undefined) | 26 | 0 | 25 | 0 | 0 | 0 | 39 | 39
CC1=[N+](C)c2ccc3ccccc3c2C1(C)C | 26 | 0 | 31 | 0 | 0 | 0 | 0 | 0
c1ccc(-c2nnc3sc(C4CCCCC4)nn23)cc1 | - | 0 | - | 0 | 0 | 0 | - | -
COc1ccc(Cl)cc1NS(=O)(=O)c1cn(C)nc1C | 0 | 0 | 0 | 0 | 0 | 0 | - | -
N#CC1=C(N)OC2=C(C(=O)CCC2)C1c1ccccc1 (centres undefined) | 0 | 0 | 0 | 0 | 0 | 0 | - | -
CCN(CC)CCOC(=O)c1ccc(NC(=O)c2cn(-c3ccccc3)nc2-c2cccs2)cc1 | 40 | 0 | 25 | 0 | 0 | 0 | 44 | 61
CN(C)S(=O)(=O)c1cccc(C(=O)N/N=C\c2ccccc2[N+](=O)[O-])c1 | - | 0 | - | 0 | 0 | 0 | - | -
COc1cc(/C=N\NC(=O)c2ccc(C)nc2)ccc1OC(=O)c1ccc2c(c1)OCO2 | 29 | 0 | 29 | 0 | 0 | 0 | 38 | 75
COc1ccc(/C=N/Nc2cc(C)nc3ccc(OC)cc23)c(OC)c1 | 43 | 0 | 33 | 0 | 0 | 0 | 93 | 93
Cc1ccc(OCc2ccc(C(=O)Nc3ccc(C(N)=O)cc3)o2)c([N+](=O)[O-])c1 | 60 | 0 | 86 | 0 | 0 | 34 | 88 | 116
Cc1cc2oc3cc(NCCC4CCCN4C)ccc3c(=O)c2cc1C (centres undefined) | 28 | 0 | 31 | 0 | 0 | 0 | 38 | 30
CC(C)CNS(=O)(=O)/C=C/c1cc2c(cc1CNC(=O)OC(C)(C)C)OCO2 | - | 0 | - | 0 | 0 | 0 | - | -
COC(=O)[C@]12C[C@H](CC(=O)NCC34CC5CC(CC(C5)C3)C4)C(=O)N(Cc3ccc(Cl)cc3Cl)C1=C[C@H](C(C)C)O[C@@H]2C1CC1 | - | 0 | - | 0 | 0 | 0 | - | -
COC(=O)Cn1cc(/C=N/NC(=O)COc2cccc3cccnc23)c2ccccc21 | 36 | 0 | 29 | 0 | 0 | 0 | 34 | 31
Clc1cccc(Cl)c1CON/C=N/c1ncnc2sccc12 | 93 | 0 | 86 | 0 | 0 | 0 | 67 | 66
Cc1ccccc1/C=N/Nc1ccnc2cc(Cl)ccc12 | 50 | 0 | 92 | 0 | 0 | 0 | 94 | 149
O=C(N/N=C/c1cccnc1)c1[nH]ncc1Br | 0 | 0 | 0 | 0 | 0 | 0 | - | -
O=C(N1CCC(C(O)(c2ccccc2)c2ccccc2)CC1)n1ncc(C(O)(c2ccccc2)c2ccccc2)n1 | - | 0 | - | 0 | 0 | 0 | - | -
COc1ccc([N+](=O)[O-])cc1NC(=O)c1ccc(-n2nc(C)cc2C)cc1 | 26 | 0 | 35 | 0 | 0 | 0 | 39 | 71
COC(=O)c1ccc(NC(=O)c2ccc(NC(=O)c3ccco3)cc2)cc1 | 26 | 0 | 39 | 0 | 0 | 0 | 38 | 52
COc1ccc(C(=O)OCCN2CCN(C3CN(Cc4cn(Cc5ccccc5C(F)(F)F)nn4)S(=O)(=O)C3)CC2)cc1OC (centres undefined) | - | 0 | - | 0 | 0 | 0 | - | -
COc1ccccc1/C=N\Nc1cn[nH]c(=O)c1Cl | 26 | 0 | 28 | 0 | 0 | 0 | 0 | 0
SMILES | ASAP1 inh | LEDGF integ inh | ARFGAP1 inhibitor | MBD2 inh | TDP2 inh | UHRF1 MBD2 ctr | ASAP1 inh confirm | ARFGAP1 confirm
Cc1ccc2nc(SCC(=O)N3CCCCCC3)nc(=O)n2c1 | 44 | 0 | 62 | 0 | 0 | 0 | 44 | 77
COC(=O)[C@H]1C[C@@]2(N3CCCC3)c3ccccc3N(C(=O)OC(C)(C)C)[C@H]2N1C(=O)OC(C)(C)C | - | 0 | - | 0 | 0 | 0 | - | -
CCOc1nc(Nc2ccc(Cl)cc2)nc(OCC)n1 | 0 | 0 | 0 | 0 | 0 | 0 | - | -
Clc1ccc2c(N/N=C/c3ccc(Br)cc3)ccnc2c1 | 50 | 0 | 69 | 0 | 0 | 0 | 65 | 96
CCN(CC)c1nc(C)nc2c1nnn2Cc1ccccc1 | - | 0 | - | 0 | 0 | 0 | - | -
CCn1c2ccccc2c2cc(NC(=O)COC(=O)c3cccc(OC)c3)ccc21 | - | 0 | - | 0 | 0 | 0 | - | -
Cc1ccc2nc(SCC(=O)N3CCCCC3)nc(=O)n2c1 | 29 | 0 | 48 | 0 | 0 | 0 | 33 | 57
O=C(Nc1ccc(F)cc1)OCCN1CCCC12CCC(c1ccccc1)CC2 (centres undefined) | - | 0 | - | 0 | 0 | 0 | - | -
Cc1ccc([N+](=O)[O-])cc1-c1ccc(/C=N/NC(=O)CN2CCOCC2)o1 | 0 | 0 | 0 | 0 | 0 | 0 | - | -
COc1ccc(C(=O)OCCCN(C)C2CN(Cc3cn(Cc4ccc([N+](=O)[O-])cc4)nn3)S(=O)(=O)C2)cc1OC (centres undefined) | - | 0 | - | 0 | 0 | 0 | - | -
CCN1CCN(Cc2ccc(NC(=O)c3cc(NC(=O)c4cncc(-c5ccc(C#N)cc5)c4)cc(OC)c3)cc2C(F)(F)F)CC1 | 57 | 0 | 67 | 0 | 0 | 0 | 75 | 108
C=CCN(CC#Cc1ccc(C(F)(F)F)cc1)CC=C | - | 0 | - | 0 | 0 | 0 | - | -
COc1ccc(C(=O)Nc2ccc3nc(N4CCN(C)CC4)cc(C)c3c2)c(OC)c1 | 37 | 0 | 50 | 0 | 0 | 0 | 66 | 71
Cc1cc(F)ccc1C(=O)N1CCC(Oc2cccnc2)CC1 | - | 0 | - | 0 | 0 | 0 | - | -

Screening data deposited in PubChem by The Scripps Research Institute Molecular Screening Center.
